From ChEMBL document CHEMBL4002604, “Evaluation of biological properties of 3,3',4,4'-benzophenonetetracarboxylic dianhydride derivatives and their ability to inhibit hexokinase activity” (2017)

What was measured:
P19 [1] = test: Cytotoxicity against undifferentiated mouse P19 cells assessed as cell mass at 1 to 100 uM after 24 hrs by SRB assay relative to control; assay type: functional
How it was run: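 Cell mass by SRB assay in P19 cells (CRL-1825), either undifferentiated (P19SCs) or differentiated (P19dCs). Cells exposed to 1, 10 or 100 µM for 24, 48 or 72 h. Values expressed relative to untreated control. Means ± SD from at least 4 independent measurements, 6 repeats each. Significance vs control at p<0.05.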

P19 [2] = test: Cytotoxicity against undifferentiated mouse P19 cells assessed as mitochondrial membrane potential at 100 uM after 24 hrs by TMRF dye based fluorescence assay relative to control; assay type: functional
How it was run: (§1)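 Undifferentiated (P19SCs) or differentiated (P19dCs) P19 cells incubated 24 or 72 h with 1 or 100 µM. Mitochondrial membrane potential and mitochondrial superoxide levels measured and expressed relative to untreated control. Means ± SD from 4 independent measurements, at least 4 repeats each. Significance at p<0.05.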

P19 [3] = test: Cytotoxicity against undifferentiated mouse P19 cells assessed as mitochondrial membrane potential at 1 uM after 72 hrs by TMRF dye based fluorescence assay relative to control; assay type: functional; how it was run: as §1
P19 [4] = test: Cytotoxicity against undifferentiated mouse P19 cells assessed as mitochondrial superoxide anion level at 100 uM after 24 hrs by MitoSox dye based fluorescence assay relative to control; assay type: functional; how it was run: as §1
P19 [5] = test: Cytotoxicity against undifferentiated mouse P19 cells assessed as mitochondrial superoxide anion level at 100 uM after 72 hrs by MitoSox dye based fluorescence assay relative to control; assay type: functional; how it was run: as §1
P19 [6] = test: Cytotoxicity against differentiated mouse P19 cells assessed as mitochondrial membrane potential at 1 uM after 72 hrs by TMRF dye based fluorescence assay relative to control; assay type: functional; how it was run: as §1
P19 [7] = test: Cytotoxicity against differentiated mouse P19 cells assessed as mitochondrial superoxide anion level at 100 uM after 24 hrs by MitoSox dye based fluorescence assay relative to control; assay type: functional; how it was run: as §1
P19 [8] = test: Cytotoxicity against differentiated mouse P19 cells assessed as mitochondrial superoxide anion level at 100 uM after 72 hrs by MitoSox dye based fluorescence assay relative to control; assay type: functional; how it was run: as §1
[9] = biological target: T1, Hexokinase-2 (Mus musculus) (UniProt O08528); test: Inhibition of HK2 isolated from mouse undifferentiated P19 cell lysates using [U-14C]-labeled glucose as substrate in presence of ATP and NADP by G6PD enzyme coupled spectrophotometric assay; conditions: in the assay text read “glucose” for “[U-14C]-labeled glucose”
T1 sequence (whole entry): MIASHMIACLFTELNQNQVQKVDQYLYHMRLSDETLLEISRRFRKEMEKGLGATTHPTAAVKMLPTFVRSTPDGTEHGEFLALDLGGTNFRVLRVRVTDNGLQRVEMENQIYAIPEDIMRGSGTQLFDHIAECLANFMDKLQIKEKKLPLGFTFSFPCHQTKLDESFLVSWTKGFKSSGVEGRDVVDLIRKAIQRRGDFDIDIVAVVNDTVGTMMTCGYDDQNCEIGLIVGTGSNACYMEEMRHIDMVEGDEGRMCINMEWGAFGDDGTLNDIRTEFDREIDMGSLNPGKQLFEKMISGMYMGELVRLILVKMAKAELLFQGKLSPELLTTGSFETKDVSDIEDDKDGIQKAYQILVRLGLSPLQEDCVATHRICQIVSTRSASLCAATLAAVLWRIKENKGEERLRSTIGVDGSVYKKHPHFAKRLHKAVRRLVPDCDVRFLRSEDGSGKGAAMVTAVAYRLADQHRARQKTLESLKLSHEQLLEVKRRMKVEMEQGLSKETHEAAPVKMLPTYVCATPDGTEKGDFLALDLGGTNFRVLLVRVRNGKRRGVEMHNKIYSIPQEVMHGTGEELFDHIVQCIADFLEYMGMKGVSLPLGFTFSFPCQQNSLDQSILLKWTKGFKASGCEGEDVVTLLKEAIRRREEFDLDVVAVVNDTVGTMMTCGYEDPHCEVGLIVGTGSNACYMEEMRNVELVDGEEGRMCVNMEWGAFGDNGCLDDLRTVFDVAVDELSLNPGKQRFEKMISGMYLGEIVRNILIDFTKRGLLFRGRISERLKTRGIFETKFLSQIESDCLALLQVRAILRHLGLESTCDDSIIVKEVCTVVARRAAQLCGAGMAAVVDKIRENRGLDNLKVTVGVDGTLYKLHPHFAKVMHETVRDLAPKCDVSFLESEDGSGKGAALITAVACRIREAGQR
How it was run: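 Coupled hexokinase assay at 340 nm following G6P-dependent NADP→NADPH conversion. Enzyme source is freshly prepared, centrifuged undifferentiated P19 lysate supernatant or recombinant human HKII. Buffer: 100 mM Tris-HCl pH 8.0, 0.5 mM EDTA, 10 mM MgCl2, 2 mM glucose, 0.1 mM NADP, 0.1 U/ml G6PD. Preincubated 10 min at 37°C; reaction started with 10 mM ATP. Means ± SD, 4 experiments, at least 4 repeats each.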

[10] = biological target: T1, Hexokinase-2 (Mus musculus); test: Potency index, ratio of compound effect to 2-DG effect for inhibition of HK2 in mouse undifferentiated P19 cells

Structure (SMILES): O=C(c1ccc2c(c1)C(=O)N(c1cccc(O)c1)C2=O)c1ccc2c(c1)C(=O)N(c1cccc(O)c1)C2=O
- Activity (P19 [1]): 103.3%
- Activity (P19 [2]): 91%
- Activity (P19 [3]): 110.4%
- Activity (P19 [4]): 55.1%
- Activity (P19 [5]): 108.3%
- Activity (P19 [6]): 87.8%
- Activity (P19 [7]): 117.4%
- Activity (P19 [8]): 149.1%
- inhibition [9]: Dose-dependent effect
- Ratio [10]: > 500
